# Measured values published in ChEMBL document CHEMBL4052605, “Lissoclibadin 1, a Polysulfur Aromatic Alkaloid from the Indonesian Ascidian Lissoclinum cf. badium, Induces Caspase-Dependent Apoptosis in Human Colon Cancer Cells and Suppresses Tumor Growth in Nude Mice” (J Nat Prod, 2017).
# Key:
# HCT-15 = test: Antiproliferative activity against human HCT15 cells after 24 hrs by WST-1 assay; type: functional, cell-based; conditions: HCT-15, 24 h
# In short: (§1)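 WST-1 viability assay. Cells seeded at 5 × 10^3 per well and grown 24 h, then given lissoclibadins at 0.1−40 μM (etoposide 1.0−100 μM) in triplicate for 24 h. WST-1 added and absorbance read 4 h later at 450 nm, background subtracted at 650 nm. Viability expressed as % of control; IC50 taken as 50% inhibition of viability. Three experiments, mean ± SD.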
# HeLa S3 = test: Antiproliferative activity against human HeLaS3 cells after 24 hrs by WST-1 assay; type: functional, cell-based; conditions: HeLa S3, 24 h; in short: as §1
smiles,measurement,setting,value
COc1cc(CCN(C)C)c2c(c1O)SSc1c(CCN(C)C)cc(OC)c(O)c1SS2 [LISSOCLIBADIN 7],IC50,HCT-15,15.7 µM
same,IC50,HeLa S3,14.2 µM
COc1cc([C@@H]2c3cc4c(cc3[C@@H](O[C@@H]3O[C@@H]5CO[C@@H](C)O[C@H]5[C@H](O)[C@H]3O)[C@H]3COC(=O)[C@H]23)OCO4)cc(OC)c1O [ETOPOSIDE],IC50,HCT-15,19.7 µM
same,IC50,HeLa S3,43.1 µM
